# Assay results reported in ChEMBL document CHEMBL3875141, “2,4,5-Trisubstituted thiazole derivatives as HIV-1 NNRTIs effective on both wild-type and mutant HIV-1 reverse transcriptase: Optimization of the substitution of positions 4 and 5” (Eur J Med Chem, 2016).
# Assays:
# [1] = test system: Human immunodeficiency virus 1; assay: Antiviral activity against wild-type HIV-1 NL4-3 harboring vesicular stomatitis virus glycoprotein infected in HEK293T cells pretreated with cells for 15 mins followed by viral infection measured after 48 hrs by luciferase reporter gene assay; assay type: functional, cell-based; conditions: Human immunodeficiency virus 1, NL4-3, HEK-293T
# Procedure, shortened: (§1)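 VSV-G-pseudotyped HIV-1 (wild-type or RT mutant) produced by co-transfection of HEK293T cells (calcium phosphate), supernatant harvested 48 h, 0.22 µm filtered, normalised by p24 ELISA to 0.2 ng p24/mL.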
# [2] = Cytotoxicity against HEK293T cells at 10 uM after 48 hrs by cell proliferation assay; assay type: toxicity, cell-based; conditions: human, hek-293t
# Procedure, shortened: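 HEK 293T cells seeded at 1×10^4 cells/well, treated next day with serially diluted compounds and cultured 48 h; viability read with a cell proliferation assay kit per manufacturer's instructions. Footnote reports testing at a final concentration of 10 μM.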
# [3] = test system: Human immunodeficiency virus 1; assay: Ratio of IC50 for HIV-1 NL4-3 harboring RT-L100I/K103N double mutant infected in HEK293T cells co-expressing vesicular stomatitis virus glycoprotein to IC50 for wild-type HIV-1 NL4-3 infected in HEK293T cells co-expressing vesicular stomatitis virus glycoprotein; assay type: functional, HEK-293T
# Procedure, shortened: (§2)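 Fold change: mean IC50 against each RT-mutant VSV-G-pseudotyped virus divided by IC50 against wild-type pseudovirus. Both values come from the same HEK293T assay: 0.2 ng p24/mL inoculum, compound added 15 min before infection, luciferase read-out at 48 h.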
# [4] = test system: Human immunodeficiency virus 1; assay: Antiviral activity against HIV-1 NL4-3 harboring RT-Y188L mutant infected in HEK293T cells coexpressing vesicular stomatitis virus glycoprotein pretreated with cells for 15 mins followed by viral infection measured after 48 hrs by luciferase reporter gene assay; assay type: functional, cell-based; conditions: hek-293t; procedure, shortened: as §1
# [5] = test system: Human immunodeficiency virus 1; assay: Antiviral activity against HIV-1 NL4-3 harboring RT-K103N mutant infected in HEK293T cells coexpressing vesicular stomatitis virus glycoprotein pretreated with cells for 15 mins followed by viral infection measured after 48 hrs by luciferase reporter gene assay; assay type: functional, cell-based; conditions: hek-293t; procedure, shortened: as §1
# [6] = test system: Human immunodeficiency virus 1; assay: Antiviral activity against HIV-1 NL4-3 harboring RT-K103N/G190A double mutant infected in HEK293T cells coexpressing vesicular stomatitis virus glycoprotein pretreated with cells for 15 mins followed by viral infection measured after 48 hrs by luciferase reporter gene assay; assay type: functional, cell-based; conditions: hek-293t; procedure, shortened: as §1
# [7] = test system: Human immunodeficiency virus 1; assay: Ratio of IC50 for HIV-1 NL4-3 harboring RT-Y181C mutant infected in HEK293T cells co-expressing vesicular stomatitis virus glycoprotein to IC50 for wild-type HIV-1 NL4-3 infected in HEK293T cells co-expressing vesicular stomatitis virus glycoprotein; assay type: functional, HEK-293T; procedure, shortened: as §2
# [8] = test system: Human immunodeficiency virus 1; assay: Antiviral activity against HIV-1 NL4-3 harboring RT-K103N/V108I double mutant infected in HEK293T cells coexpressing vesicular stomatitis virus glycoprotein pretreated with cells for 15 mins followed by viral infection measured after 48 hrs by luciferase reporter gene assay; assay type: functional, cell-based; conditions: hek-293t; procedure, shortened: as §1
# [9] = test system: Human immunodeficiency virus 1; assay: Ratio of IC50 for HIV-1 NL4-3 harboring RT-K103N/Y188L double mutant infected in HEK293T cells co-expressing vesicular stomatitis virus glycoprotein to IC50 for wild-type HIV-1 NL4-3 infected in HEK293T cells co-expressing vesicular stomatitis virus glycoprotein; assay type: functional, HEK-293T; procedure, shortened: as §2
# [10] = test system: Human immunodeficiency virus 1; assay: Antiviral activity against HIV-1 NL4-3 harboring RT-K103N/Y181C double mutant infected in HEK293T cells coexpressing vesicular stomatitis virus glycoprotein pretreated with cells for 15 mins followed by viral infection measured after 48 hrs by luciferase reporter gene assay; assay type: functional, cell-based; conditions: hek-293t; procedure, shortened: as §1
# [11] = test system: Human immunodeficiency virus 1; assay: Ratio of IC50 for HIV-1 NL4-3 harboring RT-Y188L mutant infected in HEK293T cells co-expressing vesicular stomatitis virus glycoprotein to IC50 for wild-type HIV-1 NL4-3 infected in HEK293T cells co-expressing vesicular stomatitis virus glycoprotein; assay type: functional, HEK-293T; procedure, shortened: as §2
# [12] = test system: Human immunodeficiency virus 1; assay: Antiviral activity against HIV-1 NL4-3 harboring RT-Y181C mutant infected in HEK293T cells coexpressing vesicular stomatitis virus glycoprotein pretreated with cells for 15 mins followed by viral infection measured after 48 hrs by luciferase reporter gene assay; assay type: functional, cell-based; conditions: hek-293t; procedure, shortened: as §1
# [13] = test system: Human immunodeficiency virus 1; assay: Antiviral activity against HIV-1 NL4-3 harboring RT-L100I/K103N double mutant infected in HEK293T cells coexpressing vesicular stomatitis virus glycoprotein pretreated with cells for 15 mins followed by viral infection measured after 48 hrs by luciferase reporter gene assay; assay type: functional, cell-based; conditions: hek-293t; procedure, shortened: as §1
# [14] = test system: Human immunodeficiency virus 1; assay: Antiviral activity against HIV-1 NL4-3 harboring RT-K103N/Y188L double mutant infected in HEK293T cells coexpressing vesicular stomatitis virus glycoprotein pretreated with cells for 15 mins followed by viral infection measured after 48 hrs by luciferase reporter gene assay; assay type: functional, cell-based; conditions: hek-293t; procedure, shortened: as §1
# [15] = test system: Human immunodeficiency virus 1; assay: Antiviral activity against HIV-1 NL4-3 harboring RT-K103N/P225H double mutant infected in HEK293T cells coexpressing vesicular stomatitis virus glycoprotein pretreated with cells for 15 mins followed by viral infection measured after 48 hrs by luciferase reporter gene assay; assay type: functional, cell-based; conditions: hek-293t; procedure, shortened: as §1
# [16] = test system: Human immunodeficiency virus 1; assay: Ratio of IC50 for HIV-1 NL4-3 harboring RT-K103N mutant infected in HEK293T cells co-expressing vesicular stomatitis virus glycoprotein to IC50 for wild-type HIV-1 NL4-3 infected in HEK293T cells co-expressing vesicular stomatitis virus glycoprotein; assay type: functional, HEK-293T
# [17] = test system: Human immunodeficiency virus 1; assay: Ratio of IC50 for HIV-1 NL4-3 harboring RT-K103N/G190A double mutant infected in HEK293T cells co-expressing vesicular stomatitis virus glycoprotein to IC50 for wild-type HIV-1 NL4-3 infected in HEK293T cells co-expressing vesicular stomatitis virus glycoprotein; assay type: functional, HEK-293T; procedure, shortened: as §2
# [18] = test system: Human immunodeficiency virus 1; assay: Ratio of IC50 for HIV-1 NL4-3 harboring RT-K103N/Y181C double mutant infected in HEK293T cells co-expressing vesicular stomatitis virus glycoprotein to IC50 for wild-type HIV-1 NL4-3 infected in HEK293T cells co-expressing vesicular stomatitis virus glycoprotein; assay type: functional, HEK-293T; procedure, shortened: as §2
# [19] = test system: Human immunodeficiency virus 1; assay: Ratio of IC50 for HIV-1 NL4-3 harboring RT-K103N/V108I double mutant infected in HEK293T cells co-expressing vesicular stomatitis virus glycoprotein to IC50 for wild-type HIV-1 NL4-3 infected in HEK293T cells co-expressing vesicular stomatitis virus glycoprotein; assay type: functional, HEK-293T; procedure, shortened: as §2
# [20] = test system: Human immunodeficiency virus 1; assay: Ratio of IC50 for HIV-1 NL4-3 harboring RT-K103N/P225H double mutant infected in HEK293T cells co-expressing vesicular stomatitis virus glycoprotein to IC50 for wild-type HIV-1 NL4-3 infected in HEK293T cells co-expressing vesicular stomatitis virus glycoprotein; assay type: functional, HEK-293T; procedure, shortened: as §2
# [21] = Inhibition of wild-type HIV-1 reverse transcriptase RNA-dependent DNA polymerase activity assessed as reduction in digoxigenin-11-dUTP incorporation using poly(rA)/oligo(dT) as template/primer incubated for 1 hr; set-up: species or system Human immunodeficiency virus 1
structure (smiles),measurement,setting,value
COc1ccccc1Cc1sc(NCc2ccc3c(c2)CCO3)nc1-c1ccc(Cl)cc1Cl,IC50,[1],88 nM
same,Activity,[2],Non-Toxic
Fc1ccc(-c2nc(NCc3ccc4c(c3)CCO4)sc2Cc2c(Cl)cccc2Cl)c(F)c1,IC50,[1],21 nM
same,Activity,[2],Non-Toxic
Fc1ccccc1-c1nc(NCc2ccc3c(c2)CCO3)sc1Cc1c(Cl)cccc1Cl,IC50,[1],32 nM
same,Activity,[2],Non-Toxic
c1ccc(Cc2sc(NCc3ccc4c(c3)CCO4)nc2-c2ccccc2)cc1,IC50,[1],239 nM
same,Activity,[2],Non-Toxic
COc1ccccc1Cc1sc(NCc2ccc3c(c2)CCO3)nc1-c1ccc(F)cc1F,Ratio IC50,[3],19.5
same,IC50,[4],> 10000 nM
same,IC50,[1],44.7 to 45 nM
same,IC50,[5],290 nM
same,IC50,[6],490 nM
same,Ratio IC50,[7],2.9
same,IC50,[8],760 nM
same,Activity,[2],Non-Toxic
same,Ratio IC50,[9],>223.7
same,IC50,[10],450 nM
same,Ratio IC50,[11],>223.7
same,IC50,[12],130 nM
same,IC50,[13],870 nM
same,IC50,[14],> 10000 nM
same,IC50,[15],1050 nM
same,Ratio IC50,[16],6.5
same,Ratio IC50,[17],11
same,Ratio IC50,[18],10.1
same,Ratio IC50,[19],17
same,Ratio IC50,[20],23.5
Fc1cc(F)cc(Cc2sc(NCc3ccc4c(c3)CCO4)nc2-c2ccccc2)c1,Ratio IC50,[3],31.5
same,IC50,[4],> 10000 nM
same,IC50,[1],37 to 37.2 nM
same,IC50,[5],1410 nM
same,IC50,[6],2000 nM
same,Ratio IC50,[7],149.5
same,IC50,[8],10400 nM
same,Activity,[2],Non-Toxic
same,Ratio IC50,[9],>268.8
same,IC50,[10],> 10000 nM
same,Ratio IC50,[11],>268.8
same,IC50,[12],5560 nM
same,IC50,[13],1170 nM
same,IC50,[14],> 10000 nM
same,IC50,[15],5030 nM
same,Ratio IC50,[16],37.9
same,Ratio IC50,[17],53.8
same,Ratio IC50,[18],>268.8
same,Ratio IC50,[19],279.6
same,Ratio IC50,[20],135.2
COc1cccc(Cc2sc(NCc3ccc4c(c3)CCO4)nc2-c2ccccc2)c1,IC50,[1],136 nM
same,Activity,[2],Non-Toxic
Fc1cc(F)cc(Cc2sc(NCc3ccc4c(c3)CCO4)nc2-c2ccccc2F)c1,IC50,[1],10 nM
same,Activity,[2],Non-Toxic
same,IC50,[21],64 nM
Clc1ccc(Cc2sc(NCc3ccc4c(c3)CCO4)nc2-c2ccccc2)cc1,IC50,[1],> 10000 nM
same,Activity,[2],Non-Toxic
O=C1Nc2ccc(Cl)cc2[C@@](C#CC2CC2)(C(F)(F)F)O1 [EFAVIRENZ],IC50,[1],1.04 nM
same,IC50,[10],58.7 nM
same,IC50,[13],2490 nM
same,IC50,[14],13800 nM
Fc1cc(F)cc(Cc2sc(NCc3ccc4c(c3)CCO4)nc2-c2ccc(F)cc2F)c1,IC50,[4],7000 nM
same,IC50,[1],13.9 to 14 nM
same,IC50,[5],200 nM
same,Ratio IC50,[7],79
same,IC50,[8],3900 nM
same,Activity,[2],Non-Toxic
same,Ratio IC50,[11],504
same,IC50,[12],1100 nM
same,Ratio IC50,[16],14
same,Ratio IC50,[19],218
COc1ccc(Cc2sc(NCc3ccc4c(c3)CCO4)nc2-c2ccccc2)cc1,IC50,[1],> 10000 nM
same,Activity,[2],Non-Toxic
COc1ccccc1Cc1sc(NCc2ccc3c(c2)CCO3)nc1-c1ccccc1F,IC50,[1],10 nM
same,Activity,[2],Non-Toxic
same,IC50,[21],20 nM
COc1ccccc1Cc1sc(NCc2ccc3c(c2)CCO3)nc1-c1cc(F)cc(F)c1,IC50,[1],7320 nM
same,Activity,[2],Non-Toxic
Fc1ccc(Cc2sc(NCc3ccc4c(c3)CCO4)nc2-c2ccccc2)cc1,IC50,[1],5670 nM
same,Activity,[2],Non-Toxic
Clc1ccccc1-c1nc(NCc2ccc3c(c2)CCO3)sc1Cc1c(Cl)cccc1Cl,IC50,[1],22 nM
same,Activity,[2],Non-Toxic
Fc1cc(F)cc(Cc2sc(NCc3ccc4c(c3)CCO4)nc2-c2ccc(Cl)cc2Cl)c1,IC50,[1],68 nM
same,Activity,[2],Non-Toxic
Clc1ccc(-c2nc(NCc3ccc4c(c3)CCO4)sc2Cc2c(Cl)cccc2Cl)c(Cl)c1,IC50,[1],71 nM
same,Activity,[2],Non-Toxic
Fc1cc(F)cc(Cc2sc(NCc3ccc4c(c3)CCO4)nc2-c2ccccc2Cl)c1,IC50,[4],1400 nM
same,IC50,[1],10 nM
same,IC50,[5],80 nM
same,Ratio IC50,[7],39
same,IC50,[8],300 nM
same,Activity,[2],Non-Toxic
same,Ratio IC50,[11],136
same,IC50,[12],400 nM
same,Ratio IC50,[16],7.8
same,IC50,[21],25 nM
same,Ratio IC50,[19],29
COc1ccccc1Cc1sc(NCc2ccc3c(c2)CCO3)nc1-c1ccccc1Cl,IC50,[1],10 nM
same,Activity,[2],Non-Toxic
same,IC50,[21],14 nM
Cc1ccnc2c1NC(=O)c1cccnc1N2C1CC1 [NEVIRAPINE],Ratio IC50,[3],161
same,IC50,[4],> 10000 nM
same,IC50,[6],> 10000 nM
same,Ratio IC50,[7],2152
same,Ratio IC50,[9],>322
same,IC50,[10],> 10000 nM
same,Ratio IC50,[11],>322
same,IC50,[13],5000 nM
same,IC50,[14],> 10000 nM
same,Ratio IC50,[16],519
same,Ratio IC50,[17],>322
same,IC50,[21],2100 nM
same,Ratio IC50,[18],>322
same,Ratio IC50,[19],90
same,Ratio IC50,[20],177
